Each structure is given as a SMILES string.

The nature of series [1]: 1-Octanol/DDH2O partition coefficient, log P of the compound incubated for 48 hrs under stirring condition measured by UV-Vis spectrophotometric method. Conditions: for logP: octanol/water, 48 h. The format is physicochemical. A digest of the protocol:
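Slow-stir shake method (OECD-based, modified): compound dissolved in water-saturated 1-octanol, centrifuged 5000 rpm 5 min, supernatant mixed with equal volume octanol-saturated water, stirred at room temperature 48 h. Phases separated by centrifugation; octanol-phase UV absorbance read before and after. Log P = log[Ax/(A0−Ax)]. Repeated three times, Mean ± SD.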

Series [2] has as its system RAW264.7. The experiment in a line: Cytotoxicity against mouse RAW264.7 cells after 48 hrs by MTT assay. The settings on record: RAW264.7, 48 h. The format is cell-based. A digest of the protocol:
(§1)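 Cells kept in RPMI1640 with 10% heat-inactivated FBS, 2 mM L-glutamine, 1 mM pyruvate, pen-strep, 37 °C, 5% CO2. 3000 cells/well seeded 24 h, then exposed to graded concentrations (DMSO ≤0.1% final) for 48 h. Then 0.5 mg/mL MTT 3 h at 37 °C, DMSO solubilization, absorbance 570 nm. Quadruplicate data fitted to dose–response curves for IC50.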
Background: Formazan colour is commonly taken as a measure of viable cells.

Series [3] is described as follows: Selectivity index, ratio of IC50 for mouse RAW264.7 cells to IC50 for Trypanosoma brucei brucei Lister 427. The format is toxicity. The settings on record: read-out: Ratio IC50. In a few lines:
(§2)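 Ratio of mammalian MTT IC50 (48 h) to T. brucei MTS IC50 (48 h), both from quadruplicate dose–response fits.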

The subject of series [4] is HEK293. The experiment in a line: Cytotoxicity against HEK293 cells after 48 hrs by MTT assay. The format is cell-based. The settings on record: Homo sapiens, HEK293, 48 h. A digest of the protocol: as §1
A short description of series [5]: Selectivity index, ratio of IC50 for HEK293 cells to IC50 for Trypanosoma brucei brucei Lister 427. The class given is toxicity. The settings on record: human, read-out: Ratio IC50. In a few lines: as §2
The subject of series [6] is Trypanosoma brucei brucei. Description: Antiparasitic activity against Trypanosoma brucei brucei Lister 427 assessed as reduction in parasite viability after 48 hrs by MTS assay. Conditions: Lister 427, 48 h. The format is functional, organism-based. In a few lines: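 Bloodstream-form Lister 427 grown in HMI-9 with 10% FBS, 37 °C, 7.5% CO2. 5000 cells/well exposed to graded concentrations with 0.1% DMSO for 48 h at 37 °C. MTS/PMS reagent then added, 3 h at 37 °C, formazan read at 490 nm. Quadruplicate data normalized and fitted to dose–response curves for IC50 (Mean ± S.D.).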

Series [7] concerns Trypanosoma brucei brucei. The experiment in a line: Inhibition of tubulin polymerization in Trypanosoma brucei brucei Lister 427 assessed as increase in non-polymerized tubulin after 12 hrs by Western blot analysis. In a few lines: (§3)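 Trypanosomes treated with different doses (0.5% DMSO) for 12 h, washed in TDB pH 7.4 and lysed in Pipes pH 6.8/EGTA/MgCl2/0.15% Triton X-100/glycerol buffer, 4 °C, 5 min. Lysate spun 15,000 g 30 min at 4 °C: supernatant taken as non-polymerized tubulin, RIPA-resuspended pellet as polymerized. Equal cell equivalents (1.83 × 10^7) run on 10% SDS-PAGE for western blot.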
For orientation: A western blot detects proteins with antibodies after separation by electrophoresis.

For series [8], the system named is Trypanosoma brucei brucei. The experiment in a line: Inhibition of tubulin polymerization in Trypanosoma brucei brucei Lister 427 assessed as decrease in polymerized tubulin after 12 hrs by Western blot analysis. In a few lines:
as §3

Take `CN(c1ccc(NC(=O)c2ccc(C#N)cc2)cc1OCc1ccc(C(F)(F)F)cc1)S(=O)(=O)Cc1ccccc1`: the logP at 48 h in series [1] (1-octanol/DDH2O) was determined as 2.9.
For the molecule `CS(=O)(=O)Nc1ccc(NC(=O)c2ccc(Cl)cc2)cc1Cl`, the concentration for half-maximal inhibition (IC50) is 79.9 µM in series [2], 167 µM in series [4] and above 62.5 µM in series [6]. Also, the selectivity ratio in series [3] was below 2; in series [5], below 3.
In the case of `CCS(=O)(=O)Nc1ccc(NC(=O)c2ccc(C#N)cc2)cc1F`, the IC50 in series [2] was 107 µM; in series [4] it was 26.4 µM; in series [6], above 62.5 µM. For the same molecule, the selectivity ratio in series [3] was below 2; in series [5] it was below 1.
On the same counts, the results for `COc1cc(NC(=O)c2cccc(C(F)(F)F)c2)ccc1NS(=O)(=O)C(F)(F)F` are 75.2 µM, above 250 µM, 43 µM, 2 and above 6.
In the case of `O=C(Nc1ccc(NS(=O)(=O)C(F)(F)F)c(F)c1)c1cc(C(F)(F)F)cc(C(F)(F)F)c1`, the 50% inhibitory concentration (IC50) in series [2] stood at 112 µM; in series [4], 164 µM; in series [6], 9.39 µM. In addition, the selectivity ratio in series [3] amounted to 12; in series [5], 17.
As to `O=C(Nc1ccc(NS(=O)(=O)C(F)(F)F)c(Cl)c1)c1ccc(Cl)c([N+](=O)[O-])c1`, the IC50 stood at 31.7 µM in series [2], 228 µM in series [4] and 47.6 µM in series [6]. In addition, the selectivity ratio in series [3] was 1; in series [5] it was 5.
On the same counts, the results for `CCS(=O)(=O)Nc1ccc(NC(=O)c2ccc(Cl)cc2)cc1C` are 68.7 µM, 125 µM, above 62.5 µM, below 2 and below 3.
Turning to `N#Cc1ccc(C(=O)Nc2ccc(NS(=O)(=O)C(F)(F)F)c(Cl)c2)cc1`, the IC50 in series [2] was above 250 µM; in series [4], above 250 µM; in series [6], 11 µM. Also, the selectivity ratio in series [3] and in series [5] was above 23 in each case.
On to `CS(=O)(=O)Nc1ccc(NC(=O)c2cc(C(F)(F)F)cc(C(F)(F)F)c2)cc1Cl`, for which the IC50 in series [2] was 69.5 µM; in series [4], 185 µM; in series [6], 10.1 µM. In addition, the selectivity ratio was 7 in series [3] and 18 in series [5].
As for `CCS(=O)(=O)Nc1ccc(NC(=O)c2cccc(C(F)(F)F)c2)cc1OC`, the IC50 in series [2] was 84.8 µM; in series [4] it was above 250 µM; in series [6], 35.7 µM. The selectivity ratio in series [3] was 2; in series [5], above 7.
On the same counts, the results for `Cc1cc(NC(=O)c2cc(C(F)(F)F)cc(C(F)(F)F)c2)ccc1NS(=O)(=O)C(F)(F)F` are 40.7 µM, 182 µM, 20.7 µM, 2 and 9.
On to `N#Cc1ccc(C(=O)Nc2ccc(NS(=O)(=O)C(F)(F)F)c(F)c2)cc1`, for which the IC50 in series [2] was above 250 µM; in series [4], above 250 µM; in series [6] it was 2.1 µM. In addition, the selectivity ratio in series [3] and in series [5] was above 119 throughout. Besides, the inhibition entry in series [7] and in series [8] was “Dose-dependent effect” in each case. In addition, in series [1], the logP is reported as 0.998.
As to `O=C(Nc1ccc(NS(=O)(=O)C(F)(F)F)c(Cl)c1)c1cccc(C(F)(F)F)c1`, the IC50 is 55.8 µM in series [2], 210 µM in series [4] and above 62.5 µM in series [6]. Moreover, the selectivity ratio was below 1 in series [3] and below 4 in series [5].
`Cc1cc(NC(=O)c2cc(C(F)(F)F)cc(C(F)(F)F)c2)ccc1NS(C)(=O)=O`: the IC50 was above 250 µM in series [2], 163 µM in series [4] and 2.93 µM in series [6]. Moreover, the selectivity ratio is above 85 in series [3] and 56 in series [5]. Further, the inhibition entry in series [7] and in series [8] was “Dose-dependent effect” throughout. Moreover, the logP in series [1] was 1.957.
Consider `CCS(=O)(=O)Nc1ccc(NC(=O)c2ccc(Cl)c([N+](=O)[O-])c2)cc1Cl`, for which the values for the 50% inhibitory concentration (IC50) in series [2], in series [4] and in series [6] were 125 µM, 63.8 µM and 2.21 µM, respectively. Also, the results for the selectivity ratio in series [3] and in series [5] were 57 and 29, respectively.
On the same counts, the results for `CCS(=O)(=O)Nc1ccc(NC(=O)c2cccc(C(F)(F)F)c2)cc1F` are 119 µM, 94.8 µM, 33.9 µM, 4 and 3.
On the same counts, the results for `O=C(Nc1ccc(NS(=O)(=O)C(F)(F)F)c(F)c1)c1ccc(Cl)cc1` are 8.27 µM, 79 µM, above 62.5 µM, below 1 and below 2.
For the molecule `CS(=O)(=O)Nc1ccc(NC(=O)c2ccc(Cl)c([N+](=O)[O-])c2)cc1F`, the figures for the IC50 in series [2], in series [4] and in series [6] were 102 µM, 23.1 µM and above 62.5 µM, respectively. Besides, the selectivity ratio was below 2 in series [3] and below 1 in series [5].
The matching figures for `CCS(=O)(=O)Nc1ccc(NC(=O)c2ccc(Cl)c([N+](=O)[O-])c2)cc1C`: 141 µM, 144 µM, 19.4 µM, 7 and 7.
The matching figures for `CS(=O)(=O)Nc1ccc(NC(=O)c2cc(C(F)(F)F)cc(C(F)(F)F)c2)cc1F`: 125 µM, above 250 µM, 23.7 µM, 5 and above 11.
On the same counts, the results for `O=C(Nc1ccc(NS(=O)(=O)C(F)(F)F)c(F)c1)c1cccc(C(F)(F)F)c1` are 34.4 µM, 152 µM, 47.4 µM, 1 and 3.
Consider `CCS(=O)(=O)Nc1ccc(NC(=O)c2ccc(Cl)cc2)cc1F`, for which the IC50 is 152 µM in series [2], 53.4 µM in series [4] and above 62.5 µM in series [6]. In addition, the selectivity ratio in series [3] is below 3; in series [5], below 1.
On the same counts, the results for `Cc1cc(NC(=O)c2cccc(C(F)(F)F)c2)ccc1NS(C)(=O)=O` are 110 µM, 194 µM, 16.7 µM, 7 and 12.
On the same counts, the results for `COc1cc(NC(=O)c2ccc(C#N)cc2)ccc1NS(=O)(=O)C(F)(F)F` are above 250 µM, above 250 µM, 9.48 µM, above 26 and above 26.

As a reminder, the logP is the decadic logarithm of the partition coefficient of the neutral form, usually between octanol and water. Higher therefore signals higher lipophilicity. By IC50 is commonly meant the concentration that gives 50% inhibition.

Values taken from ChEMBL document CHEMBL4480436, “Lead optimization of selective tubulin inhibitors as anti-trypanosomal agents” (Bioorg Med Chem, 2019).
